Compounds with a hit are over-represented: about 4.8% of the library has one in this group of screens.
CSC inhib – blocks cancer stem cells. inhibition, % at 7.5 µM. 300,000 compounds, 1.1% hits. cancer stem cell-like cells viability, luminescence. AID 2717; in the data active = inhibition above about 75%; tested in HMLE shEcad cells
WT yeast gro inh – growth inhibition of WT yeast, mitochondrial fusion screen; mitochondrial fusion phenotypic screen, WT strain; inhibition, % at 10 µM; 190,000 compounds, 2.1% hits; AID 1362; in the data active = inhibition above about 58%; tested in S. cerevisiae
T cruzi inh – blocks replication of Trypanosoma cruzi. T. cruzi beta-gal in NIH3T3, luminescence, 90 h. inhibition, % (concentration not given with the values). 300,000 compounds, 1.4% hits. AID 1885;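 active = mean inhibition across valid replicates above about 55%, limit read from the data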;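 note: signal also drops with host cell toxicity which is not excluded here; 0% = plate median of DMSO wells and 100% = zero luminescence signal; higher percent means less beta-gal luminescence so fewer parasites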
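Read-out: Parasite load inhibition, % | Test system: Mouse NIH/3T3 fibroblasts infected with β-gal-expressing T. cruzi Tulahuen C4 | Amount: 5,000 cells/well | Medium: DMEM, 2% fetal bovine serum | Signal: GalScreen β-gal luminescence, detergent lysis, 60 min | Timing: 3 h attach, ≥90 h co-culture | Also added: Tulahuen C4 trypomastigotes, 5000/well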
Efflux pump inh – inhibitors of Candida antifungal efflux pumps expressed in yeast | S. cerevisiae Candida pump triplex, Nile Red efflux | inhibition, % at 10 µM | 330,000 compounds, 0.44% hits | AID 485275;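 active = plate passing quality check with inhibition over a set limit, or well fluorescence over plate mean plus 4 SD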;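 note: Nile Red retained in pooled yeast measured as flow cytometry median fluorescence; 0% = buffer negative control and 100% = Enniatin B positive control; higher means more Nile Red kept so more efflux inhibition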
Mot1-301 SUMO – SUMOylation pathway inhibition by Mot1-301 growth rescue; growth rescue, % at 18.8 µM; 320,000 compounds, 1% hits; S. cerevisiae Mot1-301 growth rescue, ATP luminescence, 38.5C; percent above DMSO median, 100 means doubled;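 active = every valid replicate shows activation above 250% relative to neutral control wells; inactive = the rest, any valid replicate at or below 250%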;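 note: OY570 slx delta 5 strain wells were the positive control but not used for scaling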
Beta apoptosis – beta cell apoptosis inhibition. protection from apoptosis, % (concentration not given with the values). AID 435005. 300,000 compounds, 0.8% hits. INS-1E cytokine-induced death, ATP luminescence, 48 h; percent of positive-control rescue, neutral wells zero;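 active = Every replicate reaches about 75%, or at least half do and their mean reaches it too, limit read from the data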;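 note: 0% = cytokine-treated negative control wells and 100% = positive control rescue; higher means more ATP so stronger rescue from cytokine killing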
Active calls of the source: *; / = no result given.

SMILES	CSC inhib	WT yeast gro inh	T cruzi inh	Efflux pump inh	Mot1-301 SUMO	Beta apoptosis
O=C(Nc1ccccc1)c1ccc(CN2CCc3ccccc3C2)cc1	18	6	10	0	5	-1
S=C(NCCc1ccccc1)N1CCn2cccc2C1c1cccnc1 (stereo unspecified)	-18	10	68*	0	28	-5
COC(=O)CN(C(=S)Nc1ccccc1)C1CC(=O)N(c2ccc(OC)cc2)C1=O (stereo unspecified)	-12	1	-18	0	0	-6
CN(C)CCC1CCN(c2cc(C#N)c(C#N)cc2[N+](=O)[O-])CC1	43	-2	79*	0	0	-3
CCN1CCN(C(=O)CCCn2c(C)c3cnn(-c4ccccc4)c(=O)c3c2C)CC1	-5	-9	-33	0	332*	-4
CCOC(=O)c1c(C)[nH]c2cc(Br)c(OC)cc12	5	1	/	0	8	-3
Cc1c(C(=O)Nc2cccc([N+](=O)[O-])c2)sc2ncn(CC(=O)N3CCOCC3)c(=O)c12	7	/	-10	0	4	-3
Cc1onc(-c2c(Cl)cccc2Cl)c1C(=O)N/N=C(\N)COc1ccc(Cl)cc1	101*	-24	41	0	-3	91*
O=C(CSc1cccc[n+]1[O-])N1CCCCCC1	-7	-9	2	0	0	-4
CN1/C(=C\C(=S)NC(=O)c2ccc([N+](=O)[O-])cc2)C(C)(C)c2ccccc21	-6	-23	48	0	2	103*
C/C(=N\NC(=O)c1nnn(-c2nonc2N)c1CN(C)c1ccccc1)c1ccccc1O	98*	/	64*	0	-14	90*
O=c1c2ccccc2nc(N/N=C/c2c(O)ccc3ccccc23)n1O	112*	6	-10	0	42	98*
O=C(CSc1nnc2n(C3CCCC3)c(=O)c3ccccc3n12)N1CCCCCC1	/	-1	11	0	-13	4
COc1cc2nc(N(CCCN(C)C)C(=O)c3ccc(S(=O)(=O)N4CCc5ccccc54)cc3)sc2cc1OC	-11	/	55*	0	-9	/
CCC1CCCCN1C(=O)c1cc(COc2ccc3ncccc3c2)on1 (stereo unspecified)	-4	23	35	0	118	113*
Cc1cccc(NC(=O)NC(C)CCc2ccccc2)c1 (stereo unspecified)	-9	26	12	0	20	-6
COC(=O)CCC(=O)OC1(C)C(=O)C2=CN(Cc3ccccc3)C(c3ccc(OC)cc3)=CC2=C(Br)C1=O (stereo unspecified)	-2	/	2	0	16	-2
CCCCOc1ccc(CN2CCCCC2)cc1	13	9	59*	0	7	-3
COc1ccccc1-c1nnc(SCC(=O)NCc2c(C)c(Cl)cc(C(C)C)c2O)o1	-4	78*	12	0	4	-7
Cc1ccccc1OCCn1c(C)nc2ccccc21	18	/	6	0	2	78*
COC(=O)C1CCN(C(=O)c2oc3c(Cl)cc(C)cc3c2C)CC1	9	/	9	0	-16	2
COc1cccc(CSc2nc(N)cc(N)n2)c1	-10	/	-7	0	-13	-5
Cc1cccnc1NCc1ccc(O)c2ncccc12	56	-16	47	0	-4	/
Nc1nc(SCC(=O)Nc2ccc3c(c2)OCO3)n[nH]1	17	0	-7	0	-4	0
O=C(Nc1cccc(CNCCc2c[nH]c3ccccc23)c1)c1ccccc1Cl	22	/	28	0	12	-4
Cc1ccc(N2CCN(C3=NC(=O)C(Cc4ccccc4)S3)CC2)cc1 (stereo unspecified)	-10	3	2	0	152	8
CCN(CC)CCN(C(=O)C1CCCCC1)c1nc2cc3c(cc2s1)OCO3	8	/	61*	0	-6	-1
CCOc1ccc(C(=O)OCC(=O)N(Cc2ccccc2)Cc2ccccc2)cc1OC	-7	/	/	0	-12	-11
O=C(NC(=S)Nc1cccc2ncccc12)c1ccco1	-5	2	-8	0	347	-3
